# Legend:
# [1] = Conversion rate of the prodrug in human plasma; assay type: ADME, cell-free
# Method in brief: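 Disappearance of prodrug through ester hydrolysis was followed, and the rate was expressed as half-life (T1/2, min).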
# [2] = Solubility of the prodrug in water was determined; assay type: physicochemical; conditions: buffer
# Rattus norvegicus [3] = experiment: Effective dose required to inhibit the pulmonary […] infection was determined in rat by intravenous administration; assay type: functional
# Method in brief: (§1)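 Pulmonary A. fumigatus CF437 model in male Fisher rats immunosuppressed with cortisone acetate before infection. Dosed twice on the first day and once daily over the following 4 days, iv or po as the line states. ED50 determined on day 14.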
# Rattus norvegicus [4] = experiment: Effective dose required to inhibit the pulmonary […] infection was determined in rat by peroral administration; assay type: functional; conditions: po; method in brief: as §1
# Rattus norvegicus [5] = experiment: Effective dose required to inhibit the systemic […] infection was determined in rat by intravenous administration; assay type: functional
# Method in brief: (§2)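 Systemic A. fumigatus CF437 infection in male Fisher rats. Treatment twice on day 1, then once daily for the next 4 days, iv or po as the line states. ED50 taken on day 14.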
# Rattus norvegicus [6] = experiment: Effective dose required to inhibit the systemic […] infection was determined in rat by peroral administration; assay type: functional; conditions: po; method in brief: as §2
# Rattus norvegicus [7] = experiment: Effective dose required to inhibit the systemic Candida albicans infection was determined in rat by peroral administration; assay type: functional; conditions: po
# Method in brief: (§3)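 Male Fisher rats infected systemically with C. albicans ATCC48130. Dosing at 0, 4, 24 and 48 h post-infection, given iv or po as the line states. ED50 derived on day 14.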
# Rattus norvegicus [8] = experiment: Effective dose required to inhibit the systemic Candida albicans infection was determined in rat by intravenous administration; assay type: functional; method in brief: as §3
T1/2 [1],Solubility [2],Compound,ED50 (Rattus norvegicus [3]),ED50 (Rattus norvegicus [4]),ED50 (Rattus norvegicus [5]),ED50 (Rattus norvegicus [6]),ED50 (Rattus norvegicus [7]),ED50 (Rattus norvegicus [8])
2.1 h,> 5000 µg/mL,Cc1cc(C[n+]2cnn(C[C@](O)(c3ccc(F)cc3F)[C@@H](C)c3nc(-c4ccc(C#N)cc4)cs3)c2)cc(C)c1OC(=O)[C@@H]1CCCN1.O=C(O)C(F)(F)F.[Br-],17 µmol/kg,18 µmol/kg,> 35 µmol/kg,> 55 µmol/kg,< 2.1 µmol/kg,3.5 µmol/kg
< 0.033 h,49000 µg/mL,CNCC(=O)Oc1c(C)cc(C[n+]2cnn(C[C@](O)(c3ccc(F)cc3F)[C@@H](C)c3nc(-c4ccc(C#N)cc4)cs3)c2)cc1C.Cl.[Br-],8 µmol/kg,17 µmol/kg,17 µmol/kg,19 µmol/kg,4.7 µmol/kg,4.6 µmol/kg
–,< 1 µg/mL,C[C@@H](c1nc(-c2ccc(C#N)cc2)cs1)[C@](O)(Cn1cncn1)c1ccc(F)cc1F [RAVUCONAZOLE],–,19 µmol/kg,–,11 µmol/kg,1.6 µmol/kg,–
